From the RNAGym collection of RNA variant scans (doi:10.1126/science.aae0568)
This sample holds only a part of the variants without activity.

B1: tRNA (parent)
chain: GUUCCGUUGGCGUAAUGGUAACGCGUCUCCCUCCUAAGGAGAAGACUGCGGGUUCGAGUCCCGUACGGAACG

Variants of: B1
Assay: yeast fitness relative to wild type (ratio to wild type); higher = fitter; tRNA-Arg(CCU), competitive growth, 37 C, YPD
In short: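 Amplicons of the tRNA-Arg(CCU) gene were sequenced, 100-nucleotide paired-end, from the start population and from each end population of a pooled yeast competition. The competition, in six parallel replicates, lasted 24 hours in YPD at 37°C. Fitness relative to wild type was calculated from changes in genotype frequencies. Genotypes had to have ≥ 100 starting reads, and estimates < 0.5 were set to 0.5.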

Row | Variant | yeast fitness
1 | GUUCGGUUGGCGUAAUGGUAACGCGUCUCCCUCCUAAGGAGACGACUACGGGUUCGAGGCCCGUACGGAACG [C5G A43C G48A U59G] | ≤ 0.5
2 | GUUCGGUUGGCGUAAUGGUAACGCGUCUCCCUCCUAGGGAGAAGAGUGCGGGUUCGAGUCCCGUACGGAACG [C5G A37G C46G] | 0.598
3 | GUUCGGUUGGCGUAAUGGUAACGCGUCUCCCUCCUAAGGCGAAGACUGUGGGUUCGAGUCCCGUACGGAACG [C5G A40C C49U] | ≤ 0.5
4 | GUUCGGUUGGCGUAAUGGUAACGCGUCUCCCUCCUAAGGAGAAGCCUGCGGGUUCGUGUCCCGUACGGAACG [C5G A45C A57U] | ≤ 0.5
5 | GUUCGGUUGGCGUAAUGGUGACGCGUCUCCCUCCUAAGGAGAAGACUGCGGGUUGGAGUCCCGUACGGAACG [C5G A20G C55G] | 0.538
6 | GUUCGGUUGGCGUAAUGGUAGCGCGUCUCCCUCCUAAGGAAAAGACUGCGGGUUCGAGUCCCGUACAGAACG [C5G A21G G41A G67A] | ≤ 0.5
7 | GUUCGGUUGGCGUAAUGGUACCGCGUCUCCCCCCUAAGAAGAAGACUGCGGGUUCGUGCCCCGUACGGAACG [C5G A21C U32C G39A A57U U59C] | ≤ 0.5
8 | GUUCGGUUGGCGUAAUGGUAACGCGUCUCCCUCCUAAGGAGCAGACUGCGGGUUCGAGUCCCGUACGGAACG [C5G A42C] | 0.814
9 | GUUCGGUUGGCGUAAUGGUAACGCGUCUCCCUCCUAAGGAGUAGACUGCGGGUUCGAGUCCCGUACGGAACG [C5G A42U] | 0.683
10 | GUUCGGUUGGCGUAAUGGUAACGCGUCUCCCUCCUAAGGAGCAGACUGCGGGUUCGAGUCCCGUACGGACCG [C5G A42C A70C] | 0.689
11 | GUUCGGUUGGCGUAAUGGUCACGCGUGUCCCUCCUAAGGAGAAGACUGCGGGUUCGAGUCCCGUACUGAACG [C5G A20C C27G G67U] | ≤ 0.5
12 | GUUCGGUUGGCGUAAUGGUUACGCGUCUCCCUCCUAAGGAGAAGACUGCGGGUUCGAGUCCCGUGCGGAACG [C5G A20U A65G] | 0.65
13 | GUUCGGUUGGCGUAAUGGUGACGCGUCUCCCUCCUAAGGGGAAAAGUGCGGGUUCGAGUCCCGUACGGAACG [C5G A20G A40G G44A C46G] | 0.517
14 | GUUCGGUUGGCGUAAUGGUAACGCGUCUCCCUCCUAAGGAGAAGCCUGCGGGUUCGAGUUCCGUACGGUACG [C5G A45C C60U A69U] | 0.52
15 | GUUCGGUUGGCGUAAUGGUAACGCGUCUCCCUCCUACGGAGAAGACUGCGGGUUCGUGUCCCGUACGGAACG [C5G A37C A57U] | ≤ 0.5
16 | GUUCGGUUGGCGUAAUGGUAGCGCGCCUCCCUCCUAAGGAGAAGACUGAGGGUCCGAGUCCCGUGCGGAACG [C5G A21G U26C C49A U54C A65G] | ≤ 0.5
17 | GUUCGGUUGGCGUAAUGGUACCGCGUCUCCCUCCUAAGGAGAAGACUGCGAGUUCGAAUCCCGUACGGAACG [C5G A21C G51A G58A] | ≤ 0.5
18 | GUUCGGUUGGCGUAAUGGUAGCGCGUCUCCGUCCUCAGGAGAAGACUGCGGGUUCGGGUCCUGUACGGAACG [C5G A21G C31G A36C A57G C62U] | 0.586
19 | GUUCGGUUGGCGUAAUGGUAACGCGUCUCCCUCCUAAGGAGACGACUGCGGCUUCGAGUCCCGUACGGAACG [C5G A43C G52C] | ≤ 0.5

Row | Variant | yeast fitness
20 | GUUCGGUUGGCGUAAUGGUAUCGCGUCUCCCUCCUAAGGAGAAGACUGCGGGUUCGAGUCCCGUACGGAACG [C5G A21U] | 0.731
21 | GUUCGGUUGGCGUAAUGGUAGCGCGUCUCCCUACUAAGGAGAAGACUGCGGGUUCGAGUCCCGUACGCUACG [C5G A21G C33A G68C A69U] | ≤ 0.5
22 | GUUCGGUUGGCGUAAUGGUAUCGCGUCUACCUCCUAAGGAGAAGACUGCGGGUUCGAGUCCCGCACGGAACG [C5G A21U C29A U64C] | ≤ 0.5
23 | GUUCGGUUGGCGUAAUGGUAUCACGUCUACCUCCUAUGGAGAAGACUGCGGGUUCGAGUCUCGUACGGAACG [C5G A21U G23A C29A A37U C61U] | ≤ 0.5
24 | GUUCGGUUGGCGUAAUGGUAACGCGUCUCCCUCCUAAGGUGAAGACUGCGGGUUCGAGUCCCGUACGGAACG [C5G A40U] | 0.876
25 | GUUCGGUUGGCGUAAUGGUAACGCGUCUCCCUCCUAAGGGGAAGACUGCGGGUUCGAGUCCCGUACGGAACG [C5G A40G] | 0.755
26 | GUUCGGUUGGCGUAAUGGUAACGCGUCUCCCUCCUCAGGAGGAGACUGCGGGUUCGAGUCCCGUACGGAACG [C5G A36C A42G] | ≤ 0.5
27 | GUUCGGUUGGCGUAAUGGUAACGCGUCUCCCUCCUACGGAGAGGUCUGCGCGUUCGAGUCCGGUACGGAACG [C5G A37C A43G A45U G51C C62G] | ≤ 0.5
28 | GUUCGGUUGGCGUAAUGGUAACGCGUCUCCCUCCUAAGGUGGAGACUGCGGGAACGAGUCCCGUACGGAACG [C5G A40U A42G U53A U54A] | ≤ 0.5
29 | GUUCGGUUGGCGUAAUGGUAACGCGUCUCCCUCCUAAGGAGUAGACUGCGGGUUCGAGUCCCAUACGGAACG [C5G A42U G63A] | 0.531
30 | GUUCGGUUGGCGUAAUGGUCACGCGUGUCCCUCCUAAGGAGAAGACUGUGGGAUCGAGUCCCGUACGGAACG [C5G A20C C27G C49U U53A] | 0.568
31 | GUUCGGUUGGCGUAAUGGUAACGCGUCUCCCUCCUAAGGAGAAGUCUGCGGGUUCGUGUCCCGUACGGAACG [C5G A45U A57U] | 0.565
32 | GUUCGGUUGGCGUAAUGGUUACGCGUCUCCCUCCUAAGGAGAAGACUGCGGGUUCGAGUCCCGUACGCAACG [C5G A20U G68C] | ≤ 0.5
33 | GUUCGGUUGGCGUAAUGGUAGCGCGUCUCCCCCCUAAGGAGAAGACAGCGGGUUCGAGUCCCGUACGAAACG [C5G A21G U32C U47A G68A] | ≤ 0.5
34 | GUUCGGUUGGCGUAAUGGUUACGCGUCUCCCUCCUAAGGAGAAGACUGCGGGUUCGAGUCCCGUACGGAACG [C5G A20U] | 0.621
35 | GUUCGGUUGGCGUAAUGGUAACGCGUCUCCCUCCUAAGGAGCAGACUGCGGGUUCGAGUACCGUACGGAACG [C5G A42C C60A] | ≤ 0.5
36 | GUUCGGUUGGCGUAAUGGUCACACGUCUCCCUCCUAAGGAGAAGACUGCGGGUACGAGUCCCGUACGGAACG [C5G A20C G23A U54A] | ≤ 0.5
37 | GUUCGGUUGGCGUAAUGGUCACGCGUCUCCCUCCUAAGGAGAAGACUACGGGUUCGAGUCCCGUACGGAACG [C5G A20C G48A] | ≤ 0.5
